According to ChEMBL document CHEMBL1151735, “Further studies with the 2-amino-1,3-thiazol-4(5H)-one class of 11beta-hydroxysteroid dehydrogenase type 1 inhibitors: reducing pregnane X receptor activity and exploring activity in a monkey pharmacodynamic model” (J Med Chem, 2008):
Blank lines part the entries; values can stand above or below the compound they belong to. Calls of active or inactive are those of the source. The rule behind the calls is not given here.

Tests used:
[1] = molecular target: T1, 11-beta-hydroxysteroid dehydrogenase 1 (Homo sapiens, UniProt P28845); experiment: Inhibition of human recombinant 11beta-HSD1 expressed in Escherichia coli using [3H]cortisone by scintillation proximity assay
T1 sequence (P28845 whole entry): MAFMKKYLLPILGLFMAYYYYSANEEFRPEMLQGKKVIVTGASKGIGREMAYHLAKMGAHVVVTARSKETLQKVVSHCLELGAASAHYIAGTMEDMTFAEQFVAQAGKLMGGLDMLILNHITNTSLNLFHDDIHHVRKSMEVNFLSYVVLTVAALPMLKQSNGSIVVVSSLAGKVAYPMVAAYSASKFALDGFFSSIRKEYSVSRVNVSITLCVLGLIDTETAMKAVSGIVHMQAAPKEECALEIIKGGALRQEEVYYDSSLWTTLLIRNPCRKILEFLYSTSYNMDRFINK

[2] = molecular target: T1, 11-beta-hydroxysteroid dehydrogenase 1; experiment: Inhibition of human 11beta-HSD1 expressed in CHO cells assessed as conversion of cortisone to cortisol by ELISA; format: cell-based
[3] = molecular target: T2, Nuclear receptor subfamily 1 group I member 2 (Homo sapiens, UniProt O75469); experiment: Transactivation of human PXR transfected in HEK cells at 20 uM by luciferase reporter gene assay relative to 12.5 uM rifampin; format: cell-based; conditions: hek293, 20 µM
T2 sequence (O75469 whole entry): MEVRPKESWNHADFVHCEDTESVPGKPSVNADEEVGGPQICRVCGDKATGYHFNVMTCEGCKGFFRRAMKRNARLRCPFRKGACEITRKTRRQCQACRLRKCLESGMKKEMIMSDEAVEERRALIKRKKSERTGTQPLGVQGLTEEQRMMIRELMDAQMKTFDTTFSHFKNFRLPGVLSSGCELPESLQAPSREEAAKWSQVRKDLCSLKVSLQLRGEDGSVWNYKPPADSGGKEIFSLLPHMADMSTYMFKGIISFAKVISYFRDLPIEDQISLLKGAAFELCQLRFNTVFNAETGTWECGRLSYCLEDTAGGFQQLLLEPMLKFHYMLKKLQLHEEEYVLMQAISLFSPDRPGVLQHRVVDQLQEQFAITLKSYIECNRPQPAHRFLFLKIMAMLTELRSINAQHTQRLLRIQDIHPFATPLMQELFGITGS
In short: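 HEK cells transfected with human PXR fused to a firefly luciferase reporter. Luciferase activity is expressed as percent of the 12.5 µM rifampin response. Run in triplicate; SEM reported.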

[4] = molecular target: T3, 11-beta-hydroxysteroid dehydrogenase type 2 (Homo sapiens, UniProt P80365); experiment: Inhibition of human 11beta-HSD2 expressed in CHO cells using [3H]cortisol by scintillation proximity assay; format: cell-based
T3 sequence (P80365 whole entry): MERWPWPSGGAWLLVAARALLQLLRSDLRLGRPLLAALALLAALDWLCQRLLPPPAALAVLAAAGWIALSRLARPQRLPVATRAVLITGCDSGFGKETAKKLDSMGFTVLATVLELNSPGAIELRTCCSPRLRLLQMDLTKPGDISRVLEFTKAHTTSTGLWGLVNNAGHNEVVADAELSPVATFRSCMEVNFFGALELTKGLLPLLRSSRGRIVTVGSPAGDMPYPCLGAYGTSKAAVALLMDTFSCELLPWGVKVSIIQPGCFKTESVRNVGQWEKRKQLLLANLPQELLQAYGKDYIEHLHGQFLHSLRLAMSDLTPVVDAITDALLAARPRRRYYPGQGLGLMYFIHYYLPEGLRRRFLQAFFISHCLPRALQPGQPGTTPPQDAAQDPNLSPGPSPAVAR
In short: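 Human 11β-HSD2 from CHO cells with [3H]cortisol 3 nM and NAD+ 300 µM, in 0.1 M sodium phosphate pH 7.6. 1 h at room temperature, then stopped with 18β-glycyrrhetinic acid. Anticortisol antibody and antimouse SPA beads added for 30 min; radiometric read-out.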

Hepatocyte [5] = experiment: Induction of CYP3A4 in cryopreserved human hepatocytes from male DJV donars with no adverse medical history or substance or alcohol abuse assessed as mRNA expression at 20 uM relative to 20 uM rifampin; format: functional
Hepatocyte [6] = experiment: Induction of CYP3A4 in cryopreserved human hepatocytes from female NPV donars with history of tobacco and substance usage assessed as mRNA expression at 20 uM relative to 20 uM rifampin; format: functional
Cytochrome P450 3A4 [7] = molecular target: T4, Cytochrome P450 3A4 (Homo sapiens, UniProt P08684); experiment: Induction of CYP3A4 activity in cryopreserved human hepatocytes from male DJV donars with no adverse medical history or substance or alcohol abuse at 20 uM relative to 20 uM rifampin
T4 sequence (P08684 whole entry): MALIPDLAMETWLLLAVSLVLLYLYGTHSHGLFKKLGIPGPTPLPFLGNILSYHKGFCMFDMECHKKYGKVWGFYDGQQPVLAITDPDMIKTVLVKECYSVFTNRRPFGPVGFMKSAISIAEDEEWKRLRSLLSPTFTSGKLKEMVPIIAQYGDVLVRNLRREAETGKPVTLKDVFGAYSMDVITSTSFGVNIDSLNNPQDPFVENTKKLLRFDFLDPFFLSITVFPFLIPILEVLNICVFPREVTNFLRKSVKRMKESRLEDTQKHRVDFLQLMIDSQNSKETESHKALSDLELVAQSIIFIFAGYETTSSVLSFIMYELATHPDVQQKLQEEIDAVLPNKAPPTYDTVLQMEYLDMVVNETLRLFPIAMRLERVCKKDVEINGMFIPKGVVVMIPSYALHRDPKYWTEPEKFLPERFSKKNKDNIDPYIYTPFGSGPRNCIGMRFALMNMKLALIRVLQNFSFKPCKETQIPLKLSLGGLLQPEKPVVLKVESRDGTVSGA

Cytochrome P450 3A4 [8] = molecular target: T4, Cytochrome P450 3A4; experiment: Induction of CYP3A4 activity in cryopreserved human hepatocytes from female NPV donars with history of tobacco and substance usage at 20 uM relative to 20 uM rifampin
[9] = molecular target: T5, 11-beta-hydroxysteroid dehydrogenase 1 (Mus musculus, UniProt P50172); experiment: Inhibition of mouse recombinant 11beta-HSD1 expressed in Escherichia coli using [3H]cortisone by scintillation proximity assay
T5 sequence (P50172 whole entry): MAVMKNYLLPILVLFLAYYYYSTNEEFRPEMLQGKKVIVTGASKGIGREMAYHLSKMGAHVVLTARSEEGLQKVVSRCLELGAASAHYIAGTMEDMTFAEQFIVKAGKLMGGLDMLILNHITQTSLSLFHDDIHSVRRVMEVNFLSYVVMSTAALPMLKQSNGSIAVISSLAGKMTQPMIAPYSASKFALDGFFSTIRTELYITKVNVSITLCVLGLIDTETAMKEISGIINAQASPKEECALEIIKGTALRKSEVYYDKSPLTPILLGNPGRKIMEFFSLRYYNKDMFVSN
In short: (§1)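 Purified enzyme expressed in E. coli, dog at 20 nM final and mouse at 5 nM. [3H]cortisone 100 nM, NADPH 200 µM, in 50 mM Tris-HCl, 1 mM EDTA, pH 7.2. 1 h at room temperature, then stopped with 18β-glycyrrhetinic acid. Anticortisol antibody and antimouse SPA beads added for 30 min; read by scintillation counting. Ki derived.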

[10] = molecular target: T6, 11-beta-hydroxysteroid dehydrogenase 1 (Rattus norvegicus, UniProt P16232); experiment: Inhibition of rat recombinant 11beta-HSD1 expressed in Escherichia coli using [3H]cortisone by scintillation proximity assay
T6 sequence (P16232 whole entry): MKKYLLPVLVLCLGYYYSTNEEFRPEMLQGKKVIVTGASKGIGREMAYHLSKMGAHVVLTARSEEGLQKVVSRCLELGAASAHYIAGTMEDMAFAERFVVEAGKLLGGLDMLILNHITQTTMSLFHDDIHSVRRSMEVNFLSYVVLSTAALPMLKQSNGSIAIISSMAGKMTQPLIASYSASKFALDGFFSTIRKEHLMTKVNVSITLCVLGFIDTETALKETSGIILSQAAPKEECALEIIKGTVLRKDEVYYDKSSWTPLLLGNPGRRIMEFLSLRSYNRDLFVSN

[11] = molecular target: T7, 11-beta-hydroxysteroid dehydrogenase type 1 (Canis lupus familiaris, UniProt Q5XX84); experiment: Inhibition of dog recombinant 11beta-HSD1 expressed in Escherichia coli using [3H]cortisone by scintillation proximity assay; in short: as §1
T7 sequence (Q5XX84 whole entry): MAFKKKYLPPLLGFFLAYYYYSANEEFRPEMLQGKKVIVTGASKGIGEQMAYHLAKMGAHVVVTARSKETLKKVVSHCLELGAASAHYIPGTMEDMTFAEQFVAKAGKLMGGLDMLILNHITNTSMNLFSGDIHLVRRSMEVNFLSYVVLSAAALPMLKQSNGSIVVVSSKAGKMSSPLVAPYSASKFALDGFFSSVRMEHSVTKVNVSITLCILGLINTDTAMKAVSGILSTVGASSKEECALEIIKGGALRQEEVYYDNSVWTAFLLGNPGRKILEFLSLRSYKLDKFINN

[12] = Inhibition of monkey recombinant 11beta-HSD1 expressed in Escherichia coli using [3H]cortisone by scintillation proximity assay; parameters: species or system Macaca mulatta
[13] = molecular target: T5, 11-beta-hydroxysteroid dehydrogenase 1; experiment: Inhibition of mouse 11beta-HSD1 expressed in CHO cells assessed as conversion of cortisone to cortisol by ELISA; format: cell-based
In short: (§2)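 CHO cells stably overexpressing the species 11β-HSD1, 30000 per well, seeded 1 day before. Rinsed in HEPES glucose buffer pH 7.4 with 0.1% DMSO. Compound 0.1 nM–10 µM final, 60 min at 37 °C. Cortisone then added (100 nM final) at 37 °C: mouse 45 min, dog 1.5 h, rat and monkey 2 h. Cortisol measured by ELISA.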

[14] = molecular target: T6, 11-beta-hydroxysteroid dehydrogenase 1; experiment: Inhibition of rat 11beta-HSD1 expressed in CHO cells assessed as conversion of cortisone to cortisol by ELISA; format: cell-based; in short: as §2
[15] = molecular target: T7, 11-beta-hydroxysteroid dehydrogenase type 1; experiment: Inhibition of dog 11beta-HSD1 expressed in CHO cells assessed as conversion of cortisone to cortisol by ELISA; format: cell-based; in short: as §2
[16] = Inhibition of monkey 11beta-HSD1 expressed in CHO cells assessed as conversion of cortisone to cortisol by ELISA; format: cell-based, Macaca mulatta; in short: as §2
[17] = Clearance in mouse at 2 mg/kg, iv and 10 mg/kg, po; format: ADME, organism-based; conditions: in vivo
[18] = Volume of distribution at steady state in mouse at 2 mg/kg, iv and 10 mg/kg, po; format: ADME, organism-based; conditions: in vivo, read-out: Vdss
[19] = Half life in mouse at 2 mg/kg, iv; format: ADME, organism-based; parameters: dose 2 mg/kg, route intravenous; conditions: in vivo
[20] = AUC (0 to infinity) in mouse at 10 mg/kg, po; format: ADME, organism-based; parameters: dose 10 mg/kg, route oral, time infinity; conditions: plasma
[21] = Oral bioavailability in mouse at 10 mg/kg; format: ADME, organism-based; conditions: in vivo
[22] = Clearance in rat at 2 mg/kg, iv and 5 mg/kg, po; format: ADME, organism-based; conditions: in vivo
[23] = Volume of distribution at steady state in rat at 2 mg/kg, iv and 5 mg/kg, po; format: ADME, organism-based; conditions: in vivo, read-out: Vdss
[24] = Half life in rat at 2 mg/kg, iv; format: ADME, organism-based; parameters: dose 2 mg/kg, route intravenous; conditions: in vivo
[25] = AUC (0 to infinity) in rat at 5 mg/kg, po; format: ADME, organism-based; parameters: time infinity, dose 5 mg/kg, route oral; conditions: plasma
[26] = Oral bioavailability in rat at 5 mg/kg; format: ADME, organism-based; conditions: in vivo
[27] = Clearance in dog at 2 mg/kg, iv and 5 mg/kg, po; format: ADME, organism-based, Canis lupus familiaris; conditions: in vivo
In short: (§3)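 Dog PK: intravenous 2 mg kg^-1 in 10% dimethylacetamide, 23% water, 67% PEG 400; oral 5 mg kg^-1 in 1% Tween 80, 47.5% OraPlus, 51.5% water.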

[28] = Volume of distribution at steady state in dog at 2 mg/kg, iv and 5 mg/kg, po; format: ADME, organism-based, Canis lupus familiaris; conditions: in vivo, read-out: Vdss; in short: as §3
[29] = Half life in dog at 2 mg/kg, iv; format: ADME, organism-based, Canis lupus familiaris; parameters: dose 2 mg/kg, route intravenous; conditions: in vivo; in short: as §3
[30] = AUC (0 to infinity) in dog at 5 mg/kg, po; format: ADME, organism-based, Canis lupus familiaris; parameters: time infinity, dose 5 mg/kg, route oral; conditions: plasma
[31] = Oral bioavailability in dog at 5 mg/kg; format: ADME, organism-based, Canis lupus familiaris; conditions: in vivo
[32] = Clearance in monkey at 2 mg/kg, iv and 10 mg/kg, po; format: ADME, organism-based, Macaca mulatta; conditions: rhesus monkey, in vivo
[33] = Volume of distribution at steady state in monkey at 2 mg/kg, iv and 10 mg/kg, po; format: ADME, organism-based, Macaca mulatta; conditions: rhesus monkey, in vivo, read-out: Vdss
[34] = Half life in monkey at 2 mg/kg, iv; format: ADME, organism-based, Macaca mulatta; parameters: dose 2 mg/kg, route intravenous; conditions: rhesus monkey, in vivo
[35] = AUC (0 to infinity) in monkey at 10 mg/kg, po; format: ADME, organism-based, Macaca mulatta; parameters: time infinity, dose 10 mg/kg, route oral; conditions: rhesus monkey, plasma
[36] = Oral bioavailability in monkey at 10 mg/kg; format: ADME, organism-based, Macaca mulatta; conditions: rhesus monkey, in vivo
[37] = Fraction unbound in cynomolgus monkey plasma protein; format: ADME, cell-free, Macaca fascicularis
Cynomolgus monkey [38] = experiment: Plasma concentration in cynomolgus monkey at 3 mg/kg, po; format: ADME, organism-based, Macaca fascicularis; parameters: dose 3 mg/kg, route oral; conditions: in vivo
In short: (§4)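 Male cynomolgus monkeys, at least four per group, given a single nasal-gastric dose in 1% Tween 80, 47.5% Ora-Plus, 51.5% water. Plasma collected 2 h post-dose and snap-frozen.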

Cynomolgus monkey [39] = experiment: Plasma concentration in cynomolgus monkey at 30 mg/kg, po; format: ADME, organism-based, Macaca fascicularis; parameters: dose 30 mg/kg, route oral; conditions: in vivo; in short: as §4
Cynomolgus monkey [40] = experiment: Inhibition of 11beta-HSD1 in mesenteric fat of cynomolgus monkey assessed as conversion of [3H]cortisone to [3H]cortisol at 3 mg/kg, po after 2 hrs; format: functional, organism-based; parameters: dose 3 mg/kg; conditions: Macaca fascicularis
In short: (§5)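 Male cynomolgus monkeys, at least four per group, given a single nasal-gastric dose in 1% Tween 80/47.5% Ora-Plus/51.5% water. Plasma and mesenteric fat taken 2 h post-dose and snap-frozen. About 50 mg fat pieces, in triplicate, incubated 1 h at 37 °C in KRP buffer pH 7.4 containing 3H-cortisone. 3H-cortisol in the medium quantified by SPA with anti-cortisol antibody beads.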

Cynomolgus monkey [41] = experiment: Inhibition of 11beta-HSD1 in mesenteric fat of cynomolgus monkey assessed as conversion of [3H]cortisone to [3H]cortisol at 30 mg/kg, po after 2 hrs; format: functional, organism-based; parameters: dose 30 mg/kg; conditions: Macaca fascicularis; in short: as §5

- Ki [1]: 26 nM
- IC50 [2]: 18 nM
- Activity [3]: 63%
- IC50 [4]: > 10000 nM
Structure (SMILES): C[C@H](NC1=NC(=O)C(C)(C(C)(C)O)S1)c1ccccc1Cl (some centres undefined)

Structure (SMILES): C[C@H](NC1=NC(=O)[C@](C)(C(C)(C)O)S1)c1ccc(F)cc1
- Ki [1]: 35 nM
- IC50 [2]: 34 nM
- Activity [3]: 6%
- Activity (Hepatocyte [5]): 45%
- Activity (Hepatocyte [6]): 13%
- Activity (Cytochrome P450 3A4 [7]): 17%
- Activity (Cytochrome P450 3A4 [8]): 10%
- Ki [9]: 100 nM
- Ki [10]: 300 nM
- Ki [11]: 12 nM
- Ki [12]: 48 nM
- IC50 [13]: 140 nM
- IC50 [14]: 340 nM
- IC50 [15]: 45 nM
- IC50 [16]: 42 nM
- clearance [17]: 26.7 mL/min/kg
- Vd [18]: 1.4 L/kg
- half-life [19]: 3.3 h
- AUC(0-inf) [20]: 6500 ng·h/mL
- bioavailability [21]: 100%
- clearance [22]: 5.17 mL/min/kg
- Vd [23]: 2.5 L/kg
- half-life [24]: 5.6 h
- AUC(0-inf) [25]: 9200 ng·h/mL
- bioavailability [26]: 56%
- clearance [27]: 1.42 mL/min/kg
- Vd [28]: 0.88 L/kg
- half-life [29]: 7.3 h
- AUC(0-inf) [30]: 54000 ng·h/mL
- bioavailability [31]: 91%
- clearance [32]: 20 mL/min/kg
- Vd [33]: 1.9 L/kg
- half-life [34]: 2.2 h
- AUC(0-inf) [35]: 5700 ng·h/mL
- bioavailability [36]: 65%
- fraction unbound [37]: 0.108
- concentration (Cynomolgus monkey [38]): 4.9 µM
- concentration (Cynomolgus monkey [39]): 26 µM
- Activity (Cynomolgus monkey [40]): Active
- Activity (Cynomolgus monkey [41]): Active
